Experimental data as given in ChEMBL document CHEMBL4359864, “The synthesis and in vitro biological evaluation of novel fluorinated tetrahydrobenzo[j]phenanthridine-7,12-diones against Mycobacterium tuberculosis” (Eur J Med Chem, 2019).
Activity calls are given as the source filed them.

Assays:
Staphylococcus aureus = experiment: Antibacterial activity against Staphylococcus aureus ATCC 6538 incubated for 24 hrs by resazurin dye based fluorimetric assay; format: functional, organism-based; conditions: ATCC 6538, 24 h
Procedure, shortened: (§1)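 Resazurin microtiter assay: compounds from 10 mM DMSO stock, twofold serial dilutions from 64 µM final in growth medium, in triplicate. Inoculum from frozen glycerol stocks. Exposure 24 h, or 7 days for Mtb H37Ra (7H9 + 0.5% glycerol + 10% OADC). Then 0.01% resazurin was added and plates were incubated at 37°C until pink. Fluorescence read at ex 550/em 590 nm; mean of triplicates.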

CYP450 = CYP450 (Homo sapiens, UniProt P04798+P05177+P05181+P08684+P10632+P10635+P11509+P11712+P13584+P20813+P20815+P20853+P24462+P24903+P33260+P33261+P51589+P78329+P98187+Q02928+Q08477+Q16678+Q16696+Q5TCH4+Q6VVX0+Q7Z449+Q8TAV3+Q96SQ9+Q9HB55); experiment: Microsomal stability in human liver microsomes assessed as CYP450-mediated metabolism by measuring compound remaining at 5 uM and measured for 15 mins in presence of NADPH by UPLC-MS/MS analysis (reference value: 100%); format: ADME; conditions: read-out: Stability
Procedure, shortened: (§2)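 Compound at 5 µM with 0.5 mg/mL liver microsomes in PBS. Phase I was started with 1 mM NADPH; phase II used 2 mM UDPGA. Diclofenac served as reference. Samples taken at 0, 15, 30 and 60 min were quenched in ice-cold acetonitrile, centrifuged at 4°C and analysed by LC-MS. Mean of at least two replicates ± SD.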

[1] = Genotoxicity in Salmonella typhimurium TA104 harboring with RecN2-4 assessed as S/N ratio at 1 to 100 uM measured for 4 hrs with 5 mins interval by luminescence based assay; format: toxicity; conditions: salmonella enterica subsp. enterica serovar typhimurium
Procedure, shortened: (§3)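 VITOTOX test. Genox (recN2-4) and Cytox (pr1) S. typhimurium TA104 strains were diluted 250-fold and grown in 869 medium for 16 h at 36°C with shaking, then diluted 10-fold and grown 1 h more. Compounds tested at 1, 10 and 100 µM, with or without rat liver S9-mix. Luminescence read for 4 h at 5-min intervals. S/N thresholds: Genox >1.5 genotoxic; Cytox <0.8 toxic, >1.5 luminescence artefact.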

Klebsiella pneumoniae = experiment: Antibacterial activity against Klebsiella pneumoniae ATCC 13883 incubated for 24 hrs by resazurin dye based fluorimetric assay; format: functional, organism-based; conditions: ATCC 13883, 24 h; procedure, shortened: as §1
[2] = test system: Mycobacterium tuberculosis; experiment: Antimycobacterial activity against Mycobacterium tuberculosis H37Ra lux infected in mouse J774A.1 cells assessed as reduction in intracellular mycobacterial replication at 10.0 uM incubated for 24 to 72 hrs by luminometric assay relative to control; format: functional
Procedure, shortened: (§4)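 J774A.1 cells were infected at MOI 10 for 2 h at 37°C. Extracellular bacteria were killed with 100 µg/mL gentamicin for 1 h, then cells were washed and treated. At 24, 48 and 72 h, cells were lysed with 1% Triton X-100 and n-decanal was added to the lysate. Luminescence (RLU) reported as mean of triplicates ± SD.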

UGT [3] = experiment: Microsomal stability in mouse liver microsomes assessed as UGT-mediated metabolism by measuring compound remaining at 5 uM and measured for 60 mins in presence of UDPGA by UPLC-MS/MS analysis (reference value: 100%); format: ADME; conditions: read-out: Stability; procedure, shortened: as §2
UGT [4] = molecular target: UGT (Homo sapiens, UniProt O60656+O75310+O75795+P06133+P0DTE4+P0DTE5+P16662+P19224+P22309+P22310+P35503+P35504+P36537+P54855+Q6UWM9+Q9BY64+Q9HAW7+Q9HAW8+Q9HAW9); experiment: Microsomal stability in human liver microsomes assessed as UGT-mediated metabolism by measuring compound remaining at 5 uM and measured for 60 mins in presence of UDPGA by UPLC-MS/MS analysis (reference value: 100%); format: ADME; conditions: read-out: Stability; procedure, shortened: as §2
[5] = test system: Mycobacterium tuberculosis; experiment: Induction of ROS generation in Mycobacterium tuberculosis H37Ra ATCC 25177 assessed as increase in superoxide radicals incubated with CMH probe for 50 mins followed by compound addition and measured for 3 to 48 hrs by EPR analysis; format: functional
Procedure, shortened: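 Mtb H37Ra cultures were exposed to compound, rifampicin or moxifloxacin (2 x MIC), alongside untreated controls. Samples were measured by EPR at 3, 6, 24 and 48 h. Spectra were simulated and double-integrated (aN = 1.58 mT) and converted to absolute CMH radical concentration by calibration. Mean of at least three replicates ± SD; two-way ANOVA with Tukey test.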

[6] = test system: Mycobacterium tuberculosis; experiment: Antimycobacterial activity against Mycobacterium tuberculosis H37Ra lux infected in mouse J774A.1 cells assessed as reduction in intracellular mycobacterial replication at 1.5 uM incubated for 24 to 72 hrs by luminometric assay relative to control; format: functional; procedure, shortened: as §4
Pseudomonas aeruginosa = experiment: Antibacterial activity against Pseudomonas aeruginosa ATCC 9027 incubated for 24 hrs by resazurin dye based fluorimetric assay; format: functional, organism-based; conditions: ATCC 9027, 24 h; procedure, shortened: as §1
[7] = Selectivity index, ratio of […] for cytotoxicity against mouse J774A.1 cells; format: toxicity, cell-based; conditions: read-out: Selectivity Index
[8] = Genotoxicity in Salmonella typhimurium TA104 harboring with pr1 assessed as S/N ratio at 1 to 100 uM measured for 4 hrs with 5 mins interval in presence of rat liver S9 fraction by luminescence based assay; format: toxicity, subcellular; conditions: salmonella enterica subsp. enterica serovar typhimurium, s9, 4 h; procedure, shortened: as §3
[9] = Cytotoxicity against mouse J774A.1 cells assessed as reduction in cell viability incubated for 24 hrs by neutral red uptake assay; format: cell-based, J774.A1
Procedure, shortened: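 J774A.1 cells in DMEM + 10% iFCS, 37°C, 5% CO2, seeded at 40.000 cells/well and left overnight. Twofold dilutions from 128 µM final; 24 h exposure. Neutral red uptake for 3 h, dye extracted with 1:1 ethanol/acetic acid, OD read at 530 nm (reference 620 nm). CC50 = 50% reduction in uptake; mean of triplicates.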

Row | SMILES | IC50 (Staphylococcus aureus) | remaining at 0.25 h, 5 µM (CYP450) | Ratio [1] | IC50 (Klebsiella pneumoniae) | Activity [2] | remaining at 1 h, 5 µM (UGT [3]) | remaining at 1 h, 5 µM (UGT [4]) | fold change (FC) [5] | Activity [6] | IC50 (Pseudomonas aeruginosa) | selectivity ratio [7] | Ratio [8] | CC50 at 24 h [9]
1 | O=C1C2=C(C(=O)c3c1cnc1c(F)cccc31)C1CCC2C1 (stereo not given) | > 32 µM | 100% | <= 1.5 | > 64 µM | inactive | 61% | 65% | 2.85 | inactive | > 64 µM | 19.3 | >= 0.8 | 85.5 µM
2 | O=C1C2=C(C(=O)c3c1cnc1ccccc31)C1CCC2C1 (stereo not given) | 32 to 64 µM | 100% | <= 1.5 | > 64 µM | 84.14% | 78% | 68% | – | 20.68% | > 64 µM | 10.2 | >= 0.8 | 64.5 µM
